Source: PubChem BioAssay
A selection: hits, their analogues and other compounds. The true share with any hit is near 0.99%.
NOD2-RIPK2 inh = blocks binding of human NOD2 to RIPK2 | O43353 | CHO BLA complementation NOD2-RIPK2, CCF4 ratio | AID 624267 | actives 0.38% (n = 360,000) | inhibition, % at 4.98 µM; in the data active means inhibition above about 21%;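 further: 0% = vehicle only and 100% = reference blocker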
Target sequence (O43353 whole entry, looked up): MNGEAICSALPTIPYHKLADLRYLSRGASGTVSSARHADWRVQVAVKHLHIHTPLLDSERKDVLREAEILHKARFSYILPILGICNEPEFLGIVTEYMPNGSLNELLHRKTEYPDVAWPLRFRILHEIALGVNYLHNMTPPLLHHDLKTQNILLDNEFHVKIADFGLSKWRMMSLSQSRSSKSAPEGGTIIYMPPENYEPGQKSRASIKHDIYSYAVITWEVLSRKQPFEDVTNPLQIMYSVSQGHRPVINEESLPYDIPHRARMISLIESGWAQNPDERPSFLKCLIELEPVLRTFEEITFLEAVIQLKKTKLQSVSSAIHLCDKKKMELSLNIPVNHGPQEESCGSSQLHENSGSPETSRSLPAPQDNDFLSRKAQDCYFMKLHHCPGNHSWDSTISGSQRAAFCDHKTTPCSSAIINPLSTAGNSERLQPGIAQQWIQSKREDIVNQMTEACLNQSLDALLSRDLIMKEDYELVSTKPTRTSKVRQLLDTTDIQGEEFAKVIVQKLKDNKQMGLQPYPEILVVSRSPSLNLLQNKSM
TLR4 MyD88 comp = blocks binding of human TLR4 to MyD88. O00206+Q99836. HeLa CL3-4 TLR4/MyD88 BLA complementation, FRET ratio. inhibition, % at 8.4 µM. actives 0.18% (n = 200,000). AID 861; in the data active means inhibition above about 25%;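 further: 0% = vehicle and 100% = reference inhibitor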
SKN-1 inh = blocks SKN-1 activity in C. elegans | C. elegans VP596 Pgst-4::GFP/RFP ratio, acrylamide-induced, 24 h | inhibition, % at 21.8 µM | actives 0.49% (n = 360,000) | AID 624304;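 active means interference check ratio from 0.5 to 1.5 plus GFP to RFP signal ratio inhibition reaching or exceeding a fixed threshold, cut at about 30% in these data, passing the limit was not always enough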
TLR9-MyD88 inh = inhibitors of human TLR9-MyD88 binding | Q9NR96+Q99836 | CHO BLA complementation TLR9-MyD88, CCF4 FRET ratio | inhibition, % at 4.98 µM | actives 0.21% (n = 340,000);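 active means inhibition above the mean over all tested compounds plus 3 SD, cut at about 21% in these data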;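 further: 0% = DMSO only wells and 100% = clavulanate BLA inhibitor control wells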
MT1-MMP act inh = MT1-MMP (human) activation inhibition | P50281 | HT1080 RFP-PRO-GFP cells, GFP/RFP ratio fluorescence, overnight; percent of plate control window, DMSO zero | GFP/RFP ratio change, % at 20 µM | actives 0.061% (n = 360,000) | AID 651647;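 active means GFP/RFP ratio change of at least 30% with cell ATP level not reduced by more than half and red fluorescence within 50% of control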
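Test system: HT1080 cells expressing an RFP-PRO-GFP fluorescent reporter construct / Compound dosing: single-point 20 µM compound, 1% DMSO / Schedule: cells overnight before dosing, compound overnight, 37 °C, 5% CO2 / Evaluation: GFP/RFP fluorescence ratio / Control set: DMSO and RFP-L50D-GFP cell wells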
* hit, by the source's call; . = not tested or not shown; ! = not active in a repeat.

SMILES	NOD2-RIPK2 inh	TLR4 MyD88 comp	SKN-1 inh	TLR9-MyD88 inh	MT1-MMP act inh
O=C(Nc1nc(-c2ccccc2)cs1)c1ccccc1F	7	.	53*	2	-1
CC1OC(c2ccccc2)OC2COC(c3ccccc3)OC12 (stereo not drawn)	-10	.	36*	-1	-1
O=C(Cc1ccc(NC(=O)C2CCN(C(=O)C3CC3)CC2)cc1)Nc1cccc(C(=O)N2CCCC2)c1	2	.	7	2	3
CCOc1ccccc1NC(=O)COC(=O)COc1cccc2c1OC(C)(C)C2	-2	.	-8	4	1
COc1cccc(-n2cnnn2)c1	-8	-15	40*	-1	-3
CCN(CC)c1ccc(/C=C2/C(=O)c3ccc(C(=O)O)cc3C2=O)cc1	-1	19	52*	0	-30
CC1=NN(c2ccccc2)C(=O)/C1=C\C=C1\N(C)c2ccccc2C1(C)C	-1	-13	38*	2	5
CSC(=NCCCN1CCOCC1)NS(=O)(=O)c1cccs1	-4	4	43*!	-9	2
CC(=O)Oc1ccc(N2C(=O)C3C4C=CC(CO)(O4)C3C2=O)cc1 (stereo not drawn)	9	1	9	11	0
C=CCN1C(=O)CSC1=Nc1ccc(C(=O)O)cc1	-6	.	8	2	-1
COc1ccc(-c2nc(=S)c3c(n2CCN2CCOCC2)CC(C)(C)OC3)cc1	-3	8	0	-2	2
CC1Cc2cc(S(=O)(=O)CCC(=O)NCc3ccco3)ccc2N1C(=O)C1CC1 (stereo not drawn)	-5	.	4	-2	-1
CCOC(=O)c1sc2ncn(/N=C/c3ccc(O)c(OC)c3)c(=O)c2c1C	0	-7	-1	-11	5
CCOCC(=O)Nc1ccc(C)c(Cl)c1	-2	-4	36*	-3	.
COc1ccc(/C=N/n2c(=O)[nH]c3c([nH]c4ccc(Br)cc43)c2=O)cc1CN1CCOCC1	1	-12	37*	9	5
COc1ccc2oc(C(=O)N(Cc3ccco3)Cc3cccs3)c(C)c2c1	-4	.	19	-5	-4
CCC(c1nnc(SCC(=O)NC2CCCCC2)n1Cc1ccccc1)N(C)C (stereo not drawn)	-17	.	-1	-9	-2
Cc1ccc(Cl)cc1N(CC(=O)Nc1cccc(N(C)S(C)(=O)=O)c1)S(C)(=O)=O	7	0	-7	-2	-8
COc1cccc(/C=C2\CC(C)Cc3c2nc2ccccc2c3C(=O)O)c1OC (stereo not drawn)	-2	.	40*	-1	0
CCN1/C(=C/c2ccc3cccc(C)c3[n+]2CC)Sc2ccccc21	8	24	49*	3	-222
CC1=NN(c2ccccc2)C(=O)/C1=C\C=C1/N(C)c2ccccc2C1(C)C	1	1	47*	3	1
CCc1nc(NCCC(C)C)c(C#N)c2c1CCCC2	1	8	43*	-17	-3
Clc1cc(Cl)c2nc(N3CCCC3)sc2c1	-6	-3	37*	5	-2
O=C(Oc1ccc(OC(=O)c2ccco2)c(S(=O)(=O)c2ccc(Br)cc2)c1)c1ccco1	0	0	36*	3	7
Cc1nn(-c2ccc(Cl)cc2)c(=O)c2ccccc12	-7	9	12	8	5
SMILES	NOD2-RIPK2 inh	TLR4 MyD88 comp	SKN-1 inh	TLR9-MyD88 inh	MT1-MMP act inh
C#Cc1ccc2c(c1)COc1c3ccccc3nn1-2	-15	.	48*	-11	2
Oc1ccc(N=Nc2ccc3ccccc3c2)cc1	-3	.	46*	6	2
c1csc(CSc2nc3ccccc3s2)c1	9	-1	78*	8	-1
NC(c1csc(Nc2cnccn2)n1)c1ccccc1Cl (stereo not drawn)	1	.	4	.	0
Cc1cc(C)c(S(=O)(=O)N2CCN(C(=O)C3CCCO3)CC2)c(C)c1 (stereo not drawn)	-13	.	8	-2	4
CCN(C(=O)CSc1nnnn1-c1ccccc1)C1CCS(=O)(=O)C1 (stereo not drawn)	8	-3	-4	-6	1
O=[N+]([O-])c1ccccc1N/N=C/c1c[nH]c2ccccc12	-7	-16	2	-6	5
Clc1ccc(OCc2cnc(Cl)s2)cc1	3	-4	61*	11	2
Cc1cc(NC(=O)CSc2nc3ccccc3c(=O)n2Cc2ccc(F)cc2)no1	-2	-3	32*	-8	-4
C=CCN=c1scc(-c2ccc(F)cc2)n1/N=C/c1ccccn1	0	0	29	-3	1
CC(C)CCNC(=O)NC(=O)COC(=O)/C=C/c1cnc2ccccc2n1	3	-4	37*	-8	-4
Cc1cc(C)c(NC(=O)CS(=O)CC(=O)Nc2ccc(N3CCOCC3)cc2)c(C)c1 (stereo not drawn)	-12	.	35*	3	-3
O=C1NN=C2CCCCCC12 (stereo not drawn)	-7	.	-3	-4	0
O=C(Nc1ccc(OC(F)F)c(Cl)c1)c1cccc(OC(F)F)c1	-5	-2	44*	0	8
Cc1ccc([C@H]2C[C@H](O)[C@@H](n3cc(C4CC4)nn3)CN2Cc2cccs2)cc1	0	.	7	1	0
O=C(O)c1cc2c(cc1NC(=O)C1CCCC1)OCCO2	-12	.	8	5	1
CCOC(=O)C(C)On1c(-c2ccc(Cl)cc2)nc2ccc([N+](=O)[O-])cc21 (stereo not drawn)	-8	16	41*	-7	-9
Clc1cccc(OCc2nc(-c3ccncc3)no2)c1	5	-8	48*	-4	1
Cc1cc(C(=O)N2CCN(S(=O)(=O)c3ccc(C)c(C)c3)CC2)no1	4	.	8	2	-4
CC[n+]1ccccc1/C=C/c1ccc(N(C)C)cc1	1	7	41*	-6	-85
COc1ccc(NS(=O)(=O)c2cccc(-c3nnc(-c4ccccc4)o3)c2)cc1	-3	0	34*	4	-1
Clc1ccc(-c2cnc3ccccc3n2)cc1	-1	-5	42*	2	5
CCN=c1scc(-c2ccccc2)n1/N=C/c1ccccn1	14	10	44*	5	-1
COc1ccc(OCC(=O)Sc2ccc(C)cc2)cc1	4	2	43*	4	1
N#CC(c1ccc(Cl)cc1)c1ccc2c(C(F)(F)F)cc(C(F)(F)F)nc2n1 (stereo not drawn)	-2	-1	37*	5	-17
COc1ccc(/C(N)=N/OC(=O)c2ccco2)cc1	-7	13	51*	1	2
C[C@@H]1CN([C@H](C)CO)C(=O)CCCn2nncc2CO[C@H]1CN(C)Cc1ccc2c(c1)OCO2	-8	.	-14	1	1
C/C(CC(=O)Nc1ccc(OCc2ccccc2)cc1)=N\NC(=O)C(=O)Nc1ccc(C)c(Cl)c1	0	-5	38*	-10	3
O=C(CN1C(=O)NC2(CCCC2)C1=O)Nc1nc2ccccc2[nH]1	-9	.	14	-9	2
